One compound from ChEMBL document CHEMBL3612040, “Discovery of Selective Small Molecule Inhibitors of Monoacylglycerol Acyltransferase 3” (J Med Chem, 2015) can be followed below.

The source made the active and inactive calls. The calls are words filed in the database; no cut-off is given here.

Data set [1] is described as follows: Volume of distribution in mouse at 1 mg/kg, iv. The format is ADME, organism-based. The following applies: in vivo. The gist of the method: (§1)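 Single 1 mg/kg intravenous dose in mice; systemic clearance, volume of distribution and effective half-life derived from plasma pharmacokinetics.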
In the next data set the test system is Salmonella typhimurium. Kind of data set: Genotoxicity in Salmonella typhimurium by Amest test. The format is toxicity, organism-based. The conditions noted are these: salmonella enterica subsp. enterica serovar typhimurium.
In a further data set the target is Cytochrome P450 2C9 (Homo sapiens, UniProt P11712). Kind of data set: Inhibition of human CYP2C9. The class given is ADME.
Sequence of Cytochrome P450 2C9 (P11712 whole entry): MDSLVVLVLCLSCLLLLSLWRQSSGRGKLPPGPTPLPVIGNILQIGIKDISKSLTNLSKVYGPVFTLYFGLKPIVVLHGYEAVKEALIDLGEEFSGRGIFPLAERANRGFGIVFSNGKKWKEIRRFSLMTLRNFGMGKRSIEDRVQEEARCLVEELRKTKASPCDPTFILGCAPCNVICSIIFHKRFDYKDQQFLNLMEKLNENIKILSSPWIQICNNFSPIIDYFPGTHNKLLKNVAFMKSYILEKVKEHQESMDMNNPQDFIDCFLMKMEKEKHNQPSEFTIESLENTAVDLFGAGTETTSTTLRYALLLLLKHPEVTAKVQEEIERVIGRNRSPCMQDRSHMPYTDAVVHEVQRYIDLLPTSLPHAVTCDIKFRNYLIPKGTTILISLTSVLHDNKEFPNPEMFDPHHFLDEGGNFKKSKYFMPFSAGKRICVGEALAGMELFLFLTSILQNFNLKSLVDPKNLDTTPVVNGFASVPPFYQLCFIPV
Another data set relates to Mus musculus. As to the kind of experiment: Effect on incorporation of glycerol-d8 into triolein in wild type mouse by measuring atom percent excess at 200 mg/kg, po dosed 1 hr before of 100 mg/kg, iv glycerol-d8 and measured 30 mins post glycerol-d8 dosing and co-treated with 30 mg/kg for DGAT1 inhibitor-12 and 10 mg/kg for DGAT2 inhibitor-13 by LC-MS method. The format is functional, organism-based. The gist of the method: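 Fed mice (wild type or human MOGAT3 transgenic) were studied between 8 AM and 12 PM. Inhibitors were given orally in 0.5% methyl cellulose in saline. After 1 h, D8-glycerol (10 mg/mL in saline) was injected into the tail vein. Blood was taken into EDTA 30 min later and plasma lipids extracted. D5-glycerol in triolein (18:1/18:1/18:1) was measured by LC/MS as atom percent excess, mean ± SE.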

Data set [2] in a line: Systemic clearance in mouse at 1 mg/kg, iv. The format is ADME, organism-based. The conditions noted are these: in vivo. The gist of the method: as §1
For a further data set, the target named is T1, Cytochrome P450 2C8 (Homo sapiens, UniProt P10632).
T1 sequence (P10632 whole entry): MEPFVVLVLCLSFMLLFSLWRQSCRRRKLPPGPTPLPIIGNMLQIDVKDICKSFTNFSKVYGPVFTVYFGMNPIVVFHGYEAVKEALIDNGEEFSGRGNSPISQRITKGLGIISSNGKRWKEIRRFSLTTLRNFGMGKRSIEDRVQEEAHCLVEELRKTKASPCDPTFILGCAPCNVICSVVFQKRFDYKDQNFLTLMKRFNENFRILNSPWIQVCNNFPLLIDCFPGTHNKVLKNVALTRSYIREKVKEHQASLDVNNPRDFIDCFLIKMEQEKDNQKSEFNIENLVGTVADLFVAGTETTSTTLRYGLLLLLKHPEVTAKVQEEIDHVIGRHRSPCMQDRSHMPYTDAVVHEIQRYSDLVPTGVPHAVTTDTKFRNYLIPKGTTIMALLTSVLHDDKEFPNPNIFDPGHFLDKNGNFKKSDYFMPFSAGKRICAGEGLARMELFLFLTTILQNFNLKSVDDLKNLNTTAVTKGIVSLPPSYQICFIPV
Kind of data set: Inhibition of human CYP2C8. The class given is ADME.

A further data set concerns the target Cytochrome P450 3A4 (Homo sapiens, UniProt P08684). Kind of data set: Inhibition of human CYP3A4. The class given is ADME.
Data set [3] in a line: AUClast in mouse at 5 mg/kg, po. Set-up: dose 5 mg/kg, route oral, time 0 - last. The class given is ADME, organism-based. The conditions noted are these: in vivo.
For the next data set, the target named is T2, Cytochrome P450 1A2 (Homo sapiens, UniProt P05177).
T2 sequence (P05177 whole entry): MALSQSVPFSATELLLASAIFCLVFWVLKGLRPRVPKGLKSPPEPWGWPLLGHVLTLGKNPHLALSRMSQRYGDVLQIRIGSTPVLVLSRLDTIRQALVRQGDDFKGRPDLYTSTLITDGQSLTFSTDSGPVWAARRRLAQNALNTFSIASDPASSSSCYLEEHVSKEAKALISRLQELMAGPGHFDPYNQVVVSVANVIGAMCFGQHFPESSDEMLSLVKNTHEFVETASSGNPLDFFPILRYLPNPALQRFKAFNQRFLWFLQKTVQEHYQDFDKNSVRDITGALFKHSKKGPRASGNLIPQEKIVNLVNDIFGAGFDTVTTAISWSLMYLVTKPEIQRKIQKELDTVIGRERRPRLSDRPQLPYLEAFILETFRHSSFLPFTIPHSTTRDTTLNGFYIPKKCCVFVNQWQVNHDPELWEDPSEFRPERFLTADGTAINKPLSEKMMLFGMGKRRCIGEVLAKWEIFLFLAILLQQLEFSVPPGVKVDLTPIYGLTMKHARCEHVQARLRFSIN
Kind of data set: Inhibition of human CYP1A2. The class given is ADME.

The test system of the next data set is HepG2. Kind of data set: Toxicity in human HepG2 cells up to 300 uM incubated for 72 hrs. The class given is cell-based. The conditions noted are these: hepg2, 72 h. The gist of the method: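 HepG2 cells incubated with compound up to 300 µM for 72 hours.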

Sequence of Cytochrome P450 3A4 (P08684 whole entry): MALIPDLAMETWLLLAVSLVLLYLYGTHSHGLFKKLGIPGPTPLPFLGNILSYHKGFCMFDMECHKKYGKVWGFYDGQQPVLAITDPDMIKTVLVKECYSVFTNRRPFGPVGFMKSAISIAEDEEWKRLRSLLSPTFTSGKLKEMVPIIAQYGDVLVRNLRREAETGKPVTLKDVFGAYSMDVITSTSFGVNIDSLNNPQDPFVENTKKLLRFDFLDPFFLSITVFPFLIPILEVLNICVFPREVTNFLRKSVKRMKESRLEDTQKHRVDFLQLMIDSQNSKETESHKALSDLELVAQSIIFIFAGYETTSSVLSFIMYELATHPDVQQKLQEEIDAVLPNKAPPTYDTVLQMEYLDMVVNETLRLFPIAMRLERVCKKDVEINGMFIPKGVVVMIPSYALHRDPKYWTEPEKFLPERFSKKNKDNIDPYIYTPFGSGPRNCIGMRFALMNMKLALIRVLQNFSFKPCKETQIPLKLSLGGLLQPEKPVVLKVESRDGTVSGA

As usually defined, the Vd is a proportionality between amount in the body and measured concentration, not a real space. The clearance is the volume of plasma or blood freed of the substance per unit of time. High values mean efficient removal, low ones inefficient removal. What is called AUC(0-t) is exposure summed from dosing to a finite time, without extrapolation to infinity. `COc1cccc(CC(=O)N2Cc3ccc(S(=O)(=O)Nc4cnn(C5CCC5)n4)cc3C2)c1` returned a Vd in data set [1] of 0.17 L/kg. The Activity entry in the data set with Salmonella typhimurium and in the data set with HepG2 was “Non-toxic” throughout. Also, the “inhibition (INH)” value against Cytochrome P450 2C9, against Cytochrome P450 2C8, against Cytochrome P450 3A4 and against Cytochrome P450 1A2 was “Not Active” throughout. Also, the result in the data set with Mus musculus was inactive. Besides, the clearance in [2] is 1.4 mL/min/kg. In [3], this compound showed an AUC(0-t) of 27000 ng·h/mL.
